pIC50: −log10 of the molar value.
Assays:
Format in all cases: functional
CCRF-CEM = experiment: In vitro inhibitory activity against CCRF-CEM cell growth in culture, after 48-h incubation.; conditions: Homo sapiens, read-out: ID50 (the source's name)
How it was run: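 Human lymphoblastic leukemia CCRF-CEM cells grown in culture with drug for 48 h. ID50 is the drug concentration that inhibits culture growth by 50% relative to untreated controls, reported in μM.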

Mus musculus [1] = experiment: In vivo percent increase in life span relative to untreated controls in B6D2F1/J male mice at dose 50 mg/kg
Mus musculus [2] = experiment: In vivo percent increase in life span relative to untreated controls in B6D2F1/J male mice at dose 60 mg/kg
Mus musculus [3] = experiment: In vivo percent increase in life span relative to untreated controls in B6D2F1/J male mice at dose 20 mg/kg
Mus musculus [4] = experiment: In vivo percent increase in life span relative to untreated controls in B6D2F1/J male mice at dose 30 mg/kg
Mus musculus [5] = experiment: In vivo percent increase in life span relative to untreated controls in B6D2F1/J male mice at dose 40 mg/kg
Mus musculus [6] = experiment: In vivo antitumor efficacy expressed as number survivors in 60-days out of 7 male mice at dose 30 mg/kg; Value represented as = 4/7
Mus musculus [7] = experiment: In vivo antitumor efficacy expressed as number survivors in 60-days out of 7 male mice at dose 20 mg/kg; Value represented as = 3/7
Mus musculus [8] = experiment: In vivo antitumor efficacy expressed as number survivors in 60-days out of 7 male mice at dose 50 mg/kg; Value represented as = 5/7
Mus musculus [9] = experiment: In vivo antitumor efficacy expressed as number survivors in 60-days out of 7 male mice at dose 60 mg/kg; Value represented as = 5/7
Mus musculus [10] = experiment: In vivo antitumor efficacy expressed as number survivors in 60-days out of 7 male mice at dose 40 mg/kg; Value represented as = 6/7
Mus musculus [11] = experiment: In vivo percent increase in life span relative to untreated controls in B6D2F1/J male mice at dose 70 mg/kg
Mus musculus [12] = experiment: In vivo antitumor efficacy expressed as number survivors in 60-days out of 7 male mice at dose 70 mg/kg; Value represented as = 7/7
Mus musculus [13] = experiment: In vivo antitumor efficacy expressed as number survivors in 60-days out of 7 male mice at dose 60 mg/kg; Value represented as = 6/7
Mus musculus [14] = experiment: In vivo antitumor efficacy expressed as number survivors in 60-days out of 7 male mice at dose 30 mg/kg; Value represented as = 0/7
Mus musculus [15] = experiment: In vivo antitumor efficacy expressed as number survivors in 60-days out of 7 male mice at dose 50 mg/kg; Value represented as = 2/7
Mus musculus [16] = experiment: In vivo antitumor efficacy expressed as number survivors in 60-days out of 7 male mice at dose 60 mg/kg; Value represented as = 4/7
Mus musculus [17] = experiment: In vivo antitumor efficacy expressed as number survivors in 60-days out of 7 male mice at dose 70 mg/kg; Value represented as = 4/7
Mus musculus [18] = experiment: In vivo antitumor efficacy expressed as number survivors in 60-days out of 7 male mice at dose 40 mg/kg; Value represented as = 1/7
Mus musculus [19] = experiment: In vivo antitumor efficacy expressed as number survivors in 60-days out of 7 male mice at dose 70 mg/kg; Value represented as = 6/7
Mus musculus [20] = experiment: In vivo antitumor efficacy expressed as number survivors in 60-days out of 7 male mice at dose 50 mg/kg; Value represented as = 4/7
Mus musculus [21] = experiment: In vivo antitumor efficacy expressed as number survivors in 60-days out of 7 male mice at dose 40 mg/kg; Value represented as = 0/7
Mus musculus [22] = experiment: In vivo antitumor efficacy expressed as number survivors in 60-days out of 7 male mice at dose 50 mg/kg; Value represented as = 1/7
Mus musculus [23] = experiment: In vivo antitumor efficacy expressed as number survivors in 60-days out of 7 male mice at dose 60 mg/kg; Value represented as = 7/7
Mus musculus [24] = experiment: In vivo antitumor efficacy expressed as number survivors in 60-days out of 7 male mice at dose 40 mg/kg; Value represented as = 3/7
Mus musculus [25] = experiment: In vivo antitumor efficacy expressed as number survivors in 60-days out of 7 male mice at dose 50 mg/kg; Value represented as = 0/7
Mus musculus [26] = experiment: In vivo antitumor efficacy expressed as number survivors in 60-days out of 7 male mice at dose 60 mg/kg; Value represented as = 1/7
Mus musculus [27] = experiment: In vivo antitumor efficacy expressed as number survivors in 60-days out of 7 male mice at dose 70 mg/kg; Value represented as = 1/7
Mus musculus [28] = experiment: In vivo antitumor efficacy expressed as number survivors in 60-days out of 7 male mice at dose 60 mg/kg; Value represented as = 0/7
Mus musculus [29] = experiment: In vivo percent increase in life span relative to untreated controls in B6D2F1/J male mice at dose 4 mg/kg
Mus musculus [30] = experiment: In vivo percent increase in life span relative to untreated controls in B6D2F1/J male mice at dose 1 mg/kg
Mus musculus [31] = experiment: In vivo percent increase in life span relative to untreated controls in B6D2F1/J male mice at dose 2 mg/kg
Mus musculus [32] = experiment: In vivo percent increase in life span relative to untreated controls in B6D2F1/J male mice at dose 3 mg/kg
Mus musculus [33] = experiment: In vivo antitumor efficacy expressed as number survivors in 60-days out of 7 male mice at dose 1 mg/kg; Value represented as = 0/7
Mus musculus [34] = experiment: In vivo antitumor efficacy expressed as number survivors in 60-days out of 7 male mice at dose 2 mg/kg; Value represented as = 0/7
Mus musculus [35] = experiment: In vivo antitumor efficacy expressed as number survivors in 60-days out of 7 male mice at dose 4 mg/kg; Value represented as = 0/7
Mus musculus [36] = experiment: In vivo antitumor efficacy expressed as number survivors in 60-days out of 7 male mice at dose 5 mg/kg; Value represented as = 0/7
Mus musculus [37] = experiment: In vivo antitumor efficacy expressed as number survivors in 60-days out of 7 male mice at dose 3 mg/kg; Value represented as = 0/7

Structure (SMILES)	pIC50 (CCRF-CEM)	ILS at 50 mg/kg (Mus musculus [1]) [%]	ILS at 60 mg/kg (Mus musculus [2]) [%]	ILS at 30 mg/kg (Mus musculus [4]) [%]	ILS at 40 mg/kg (Mus musculus [5]) [%]	Survivors (Mus musculus [8])	Survivors (Mus musculus [9])	ILS at 70 mg/kg (Mus musculus [11]) [%]	Survivors (Mus musculus [21])	further results
CCCCC(=O)OCC(=O)[C@]1(O)Cc2c(O)c3c(c(O)c2[C@@H](OC2CC(NC(=O)C(F)(F)F)C(O)C(C)O2)C1)C(=O)c1c(OC)cccc1C3=O (some centres undefined)	6.62	> 445	> 445	> 445	> 445	5	5			ILS at 20 mg/kg (Mus musculus [3]): 281%; Survivors (Mus musculus [6]): 4; Survivors (Mus musculus [7]): 3; Survivors (Mus musculus [10]): 6
COc1cccc2c1C(=O)c1c(O)c3c(c(O)c1C2=O)C[C@@](O)(C(=O)COC(=O)CCCCC(=O)O)C[C@@H]3OC1CC(NC(=O)C(F)(F)F)C(O)C(C)O1 (some centres undefined)	6.51	> 445	> 445		> 445	5		> 445		Survivors (Mus musculus [12]): 7; Survivors (Mus musculus [13]): 6; Survivors (Mus musculus [10]): 6
COc1cccc2c1C(=O)c1c(O)c3c(c(O)c1C2=O)C[C@@](O)(C(=O)COC(=O)CCCC(=O)O)C[C@@H]3OC1CC(NC(=O)C(F)(F)F)C(O)C(C)O1 (some centres undefined)	6.55	172	> 445	81	109			> 445		Survivors (Mus musculus [14]): 0; Survivors (Mus musculus [15]): 2; Survivors (Mus musculus [16]): 4; Survivors (Mus musculus [17]): 4; Survivors (Mus musculus [18]): 1
COc1cccc2c1C(=O)c1c(O)c3c(c(O)c1C2=O)C[C@@](O)(C(=O)COC(=O)CCCCCCCCC(=O)O)C[C@@H]3OC1CC(NC(=O)C(F)(F)F)C(O)C(C)O1 (some centres undefined)	6.30	> 445	> 445		109		5	> 445	0	Survivors (Mus musculus [19]): 6; Survivors (Mus musculus [20]): 4
COc1cccc2c1C(=O)c1c(O)c3c(c(O)c1C2=O)C[C@@](O)(C(=O)COC(=O)CCCCCC(=O)O)C[C@@H]3OC1CC(NC(=O)C(F)(F)F)C(O)C(C)O1 (some centres undefined)	6.44	136	> 445		181			> 445		Survivors (Mus musculus [19]): 6; Survivors (Mus musculus [22]): 1; Survivors (Mus musculus [23]): 7; Survivors (Mus musculus [24]): 3
COc1cccc2c1C(=O)c1c(O)c3c(c(O)c1C2=O)C[C@@](O)(C(=O)CO)C[C@@H]3OC1CC(NC(=O)C(F)(F)F)C(O)C(C)O1 (some centres undefined)	6.64									
COc1cccc2c1C(=O)c1c(O)c3c(c(O)c1C2=O)C[C@@](O)(C(=O)COC(=O)CC(=O)O)C[C@@H]3OC1CC(NC(=O)C(F)(F)F)C(O)C(C)O1 (some centres undefined)	6.48	109	136		109			154	0	Survivors (Mus musculus [25]): 0; Survivors (Mus musculus [26]): 1; Survivors (Mus musculus [27]): 1
COc1cccc2c1C(=O)c1c(O)c3c(c(O)c1C2=O)C[C@@](O)(C(=O)COC(=O)CCC(=O)O)C[C@@H]3OC1CC(NC(=O)C(F)(F)F)C(O)C(C)O1 (some centres undefined)	6.52	118	127		127			190	0	Survivors (Mus musculus [25]): 0; Survivors (Mus musculus [28]): 0; Survivors (Mus musculus [27]): 1
COc1cccc2c1C(=O)c1c(O)c3c(c(O)c1C2=O)C[C@@](O)(C(=O)COC(=O)CCCCCCCC(=O)O)C[C@@H]3OC1CC(NC(=O)C(F)(F)F)C(O)C(C)O1 (some centres undefined)	6.36	> 445	> 445	445	172	5	5	> 445		Survivors (Mus musculus [12]): 7; Survivors (Mus musculus [6]): 4; Survivors (Mus musculus [24]): 3
COc1cccc2c1C(=O)c1c(O)c3c(c(O)c1C2=O)C[C@@](O)(C(=O)CO)C[C@@H]3O[C@H]1C[C@H](N)[C@H](O)[C@H](C)O1 [DOXORUBICIN]	7.30									ILS at 4 mg/kg (Mus musculus [29]): 63%; ILS at 1 mg/kg (Mus musculus [30]): 81%; ILS at 2 mg/kg (Mus musculus [31]): 90%; ILS at 3 mg/kg (Mus musculus [32]): 181%; Survivors (Mus musculus [33]): 0; Survivors (Mus musculus [34]): 0; Survivors (Mus musculus [35]): 0; Survivors (Mus musculus [36]): 0; Survivors (Mus musculus [37]): 0

From ChEMBL document CHEMBL1123031, “Adriamycin analogues. rationale, synthesis, and preliminary antitumor evaluation of highly active DNA-nonbinding N-(trifluoroacetyl)adriamycin 14-O-hemiester derivatives” (1985)
